Shown are actives, neighbours in structure and some others; about 1.8% of the full set was active somewhere.
CHRM4 PAM: CHRM4 positive allosteric modulation. P08173. CHO-K1 hM4/Gqi5, Fluo-8 calcium fluorescence, ACh EC20; 0% = ACh EC20, 100% = maximal ACh. activation, % at 3 µM. actives 0.4% (n = 360,000);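 active = activation above its plate's cutoff, the mean activation of sample wells plus 3 SD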
Target sequence (P08173 whole entry, looked up): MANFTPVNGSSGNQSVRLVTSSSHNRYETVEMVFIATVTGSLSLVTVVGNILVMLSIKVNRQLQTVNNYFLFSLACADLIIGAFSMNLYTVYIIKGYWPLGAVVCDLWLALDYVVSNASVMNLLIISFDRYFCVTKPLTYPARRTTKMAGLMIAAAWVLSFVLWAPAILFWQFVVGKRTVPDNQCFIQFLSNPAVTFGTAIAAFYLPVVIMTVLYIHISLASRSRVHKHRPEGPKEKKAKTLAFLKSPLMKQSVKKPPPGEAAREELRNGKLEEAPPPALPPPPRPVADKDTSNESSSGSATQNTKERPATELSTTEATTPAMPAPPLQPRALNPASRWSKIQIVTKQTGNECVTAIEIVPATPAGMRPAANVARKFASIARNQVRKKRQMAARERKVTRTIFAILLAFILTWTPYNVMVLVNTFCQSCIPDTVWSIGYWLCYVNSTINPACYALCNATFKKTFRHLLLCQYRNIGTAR
CHRM4 antagonist: blocks acetylcholine activation of human M4 receptor; CHO-hM4 cells, ACh EC80, Fluo-8 calcium fluorescence; actives 0.73% (n = 360,000); P08173; inhibition, % at 3 µM; AID 624125;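 active = inhibition above its plate's cutoff, the mean inhibition of sample wells plus 3 SD, cut at about 27% in these data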;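 also: 0% = acetylcholine EC80 with DMSO and 100% = DMSO without agonist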
M4 ag: CHRM4 agonism in calcium assay. CHO-K1 hM4/Gqi5, Fluo-8 calcium fluorescence; vehicle 0%, full acetylcholine response 100%. activation, % at 3 µM. actives 0.14% (n = 360,000);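 active = activation above the run mean over all test wells plus 3 SD, cut at about 32% in these data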;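 also: peak over basal fluorescence ratio per well then scaled between controls; 0% = DMSO wells and 100% = acetylcholine at EC100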
CHRM5 agonist: CHRM5 agonism in calcium assay | P08912 | activation, % at 3 µM | AID 624037 | actives 0.19% (n = 360,000) | CHO-K1 hM5 cells, Fluo-8 calcium fluorescence; 0% DMSO wells, 100% maximal acetylcholine response;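 active = activation above the run's mean over test compounds plus 3 SD, cut at about 23% in these data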;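 also: signal is peak over basal fluorescence ratio across the kinetic read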
M5 PAM: positive allosteric modulators of human muscarinic M5 receptor. CHO-K1 hM5, Fluo-8 calcium, ACh EC20 PAM; 0% = ACh EC20, 100% = ACh EC100. activation, % at 3 µM. actives 0.3% (n = 360,000);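 active = activation above the run cutoff, the mean activation of all test compounds plus 3 SD, cut at about 18% in these data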
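System: CHO-K1 hM5 cells. Reagent: acetylcholine, EC20 level. Compound dosing: single dose, 3 µM nominal final test concentration. Timing: Post-acetylcholine fluorescence recording 140 s. Detection: Fluo-8 calcium fluorescence. Read-out: % activation, ACh-normalized. Benchmarks: ACh EC20 and EC100 wells. Repeats: singlicate, one well per test compound.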
CHRM5 antagonist: CHRM5 antagonism in calcium assay; inhibition, % at 3 µM; CHO-hM5 cells, Fluo-8 calcium fluorescence, ACh EC80; P08912; actives 0.59% (n = 360,000);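 active = inhibition above a per-plate cutoff, the mean of that plate's test compounds plus 3 SD, cut at about 27% in these data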;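 also: 0% = acetylcholine EC80 with DMSO and 100% = DMSO without agonist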
* hit, by the source's call; ! = repeats disagree.

SMILES | CHRM4 PAM | CHRM4 antagonist | M4 ag | CHRM5 agonist | M5 PAM | CHRM5 antagonist
COc1cccc(C(c2nnnn2Cc2ccccc2)N2CCC3(CC2)C(=O)NCN3c2ccccc2)c1OC (configuration not stated) | -9 | 16 | 20 | 5 | -15 | 19
S=C(NCCc1ccccc1)N1Cc2ccccc2-n2nncc2C1 | 1 | -1 | 9 | 1 | 0 | -2
O=C1NCN(c2ccccc2)C12CCN(C(c1ccccc1OC(F)(F)F)c1nnnn1C1CCCC1)CC2 (configuration not stated) | 6 | -13 | 1 | -1 | 0 | -1
COC(=O)C1=C(c2cccc(C#N)c2)C[C@@H]2CC[C@H]1N2C(=O)N1CCCCC1 | 10 | -12 | 1 | 0 | -4 | 8
CCOC(=O)CNC(=O)CSP(=S)(OCC)OCC | 33* | -1 | 1 | 5 | -2 | -6
COP(=O)(OC)C1(O)C(=O)Nc2ccc(Br)cc21 (configuration not stated) | 23* | -8 | 4 | -1 | 1 | -1
Cc1ccc2nsnc2c1-n1c(C)nc2ccccc2c1=O | 30* | 14 | 1 | 3 | 10 | -7
O=C(CCCN1CCC(n2c(=O)[nH]c3ccccc32)CC1)c1ccc(F)cc1 | -17 | 27* | 5 | 1 | -14 | 10
CCOC(=O)c1c(C=O)c2ccccc2n1Cc1ccccc1 | -2 | -6 | 0 | -5 | 0 | 1
N[C@@H](Cc1ccccc1)C(=O)N1C[C@H]2C[C@@H](C1)c1cccc(=O)n1C2 | -16 | 92* | 0 | -3 | -17 | 6
CC12CCC3c4ccc(OC(=O)N(CCCl)CCCl)cc4CCC3C1CCC2O (configuration not stated) | -6 | -9 | 13 | 6 | -15 | 2
O=C(Nc1ccc(F)cc1)N1Cc2ccccc2-n2nncc2C1 | 14 | -18 | 2 | 0 | -3 | 11
CN1C(=O)NC(=O)C2(CCCC2)C1=O | 3 | -1 | 0 | 1 | -3 | 5
CCCCCCCCCCCCCCCC[N+](C)(C)C | -16 | 30* | 1 | -2 | -18 | 38*
NCCc1ccc(OCc2ccccc2)c(OCc2ccccc2)c1 | 8 | 21 | 34* | 10 | 15 | 2
Cc1ccccc1-[n+]1c(-c2ccccc2)cc(-c2ccccc2)cc1-c1ccccc1 | -15 | 78* | 8 | -9 | -40 | 42*
CN1CCN(C(=O)COc2ccc(S(=O)(=O)NC3CCCCC3)cc2Cl)CC1 | 4 | -3 | 1 | 2 | 21* | -19
O=C1OC(c2ccc(Cl)cc2)=N/C1=C\N1CC2CC(C1)c1cccc(=O)n1C2 (configuration not stated) | 15 | -5 | 1 | -5 | 22* | -9
O=C(NCC1=C(c2ccc3ccccc3c2)C[C@@H]2CC[C@H]1N2Cc1ccco1)c1nccs1 | -14 | -10 | 6 | -2 | -7 | 16
CCCC(=O)OCC[N+](C)(C)C | -5 | -4 | 1 | 42* | -15 | -8
O=c1[nH]c2ccccc2n1C1CCN(C(c2nnnn2Cc2ccccc2)C2CC2)CC1 (configuration not stated) | -13 | 29* | 24 | 14 | -18 | 24
O=C(c1cccs1)c1cn(Cc2ccccc2Cl)c2ccccc12 | 22 | -1 | -1 | -2 | 21* | -7
OC(Cc1ccccc1)(c1ccccc1)C1CN2CCC1CC2 (configuration not stated) | -24 | 85* | 1 | -8 | -20 | 90*
CCOC(=O)c1ccccc1C(=O)OCC | -2 | -2 | 0 | 0 | 3 | -10
CCCCCN1C(=O)c2cc(OC)ccc2[C@@]2(C(=O)OCC)Cc3cc(Cl)ccc3[C@@H]12 | 17 | 14 | -1 | 12 | 5 | -1
SMILES | CHRM4 PAM | CHRM4 antagonist | M4 ag | CHRM5 agonist | M5 PAM | CHRM5 antagonist
Cc1nc2ccccc2c(=O)n1-c1cccc(O)c1 | 17* | -8 | 1 | -5 | 9 | 0
OC(c1ccccc1)(c1ccc(Cl)cc1)C1CN2CCC1CC2 (configuration not stated) | -55 | 44* | 9 | -18 | -32 | 60*
O=c1c2ccccc2nc(-c2ccccc2)n1-c1ccncc1 | 4 | 8 | 2 | 1 | -4 | -2
COc1cccc(CNC2CN3CCC2CC3)c1OC (configuration not stated) | -11 | 25 | 2 | -6 | -24 | 60*
CN1CCN(Cc2ccccc2Sc2ccccc2)CC1 | -38 | 95* | 7 | -5 | -20 | 99*
c1ccc(-c2cc(-c3ccccc3)[n+](-c3ccccc3)c(-c3ccccc3)c2)cc1 | -41 | 73* | 11 | -12 | -31 | 48*
Cc1cc(-c2ccccc2)cc(-c2ccccc2)[n+]1CCc1ccccc1 | -7 | 38* | 2 | -9 | -28 | 18
CN(C)C(CNC(=O)Cc1c(Cl)cccc1Cl)c1ccccc1 (configuration not stated) | -20 | 17 | 1 | -12 | -16 | 41*
O=C1CN=C(c2ccccc2)c2cc([N+](=O)[O-])ccc2N1 | -1 | -1 | 2 | 4 | -2 | 1
CN1C(=O)N(C)C(=O)C2(Cc3c(ccc4ccccc34)N(C)C2)C1=O | 7 | 5 | 2 | -6 | 28* | -3

Bioassay records deposited in PubChem by The Scripps Research Institute Molecular Screening Center.
